Experiment [1] concerns the target Dual specificity protein kinase CLK1 (Homo sapiens) (UniProt P49759). The experiment can be described thus: Residual activity of CLK1 at 10 uM by microplate scintillation counting.
The target of experiment [2] is CDK8/Cyclin C (Homo sapiens) (UniProt P49336+P24863). The experiment can be described thus: Residual activity of CDK8/Cyclin C at 10 uM by microplate scintillation counting. The class given is protein-complex assay.
The target in experiment [3] is Cyclin-dependent kinase 2/cyclin A (Homo sapiens) (UniProt P24941+P20248+P78396). The experiment can be described thus: Residual activity of CDK2/Cyclin A at 1 uM by microplate scintillation counting. It is filed as protein-complex assay.
In experiment [4] the target is Ribosomal protein S6 kinase alpha-4 (Homo sapiens) (UniProt O75676). The experiment can be described thus: Residual activity of RPS6KA4 at 0.1 uM by microplate scintillation counting.
The target of experiment [5] is Tyrosine-protein kinase ABL1 (Homo sapiens) (UniProt P00519). The experiment can be described thus: Residual activity of wild type ABL1 at 10 uM by microplate scintillation counting.
The target in a further experiment is Aurora kinase B (Homo sapiens, UniProt Q96GD4). The experiment can be described thus: Inhibition of Aurora-B by microplate scintillation counting. A digest of the protocol:
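Substrates: tetra(LRRWSLG) for Aurora A/B; poly(Ala,Glu,Lys,Tyr)6:2:5:1 for PDGFRβ; poly(Glu,Tyr)4:1 for TIE2 and VEGFR2. Stopped with 2% H3PO4.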

In experiment [6] the target is T1, Tyrosine-protein kinase receptor TYRO3 (Homo sapiens) (UniProt Q06418).
T1 sequence (whole entry): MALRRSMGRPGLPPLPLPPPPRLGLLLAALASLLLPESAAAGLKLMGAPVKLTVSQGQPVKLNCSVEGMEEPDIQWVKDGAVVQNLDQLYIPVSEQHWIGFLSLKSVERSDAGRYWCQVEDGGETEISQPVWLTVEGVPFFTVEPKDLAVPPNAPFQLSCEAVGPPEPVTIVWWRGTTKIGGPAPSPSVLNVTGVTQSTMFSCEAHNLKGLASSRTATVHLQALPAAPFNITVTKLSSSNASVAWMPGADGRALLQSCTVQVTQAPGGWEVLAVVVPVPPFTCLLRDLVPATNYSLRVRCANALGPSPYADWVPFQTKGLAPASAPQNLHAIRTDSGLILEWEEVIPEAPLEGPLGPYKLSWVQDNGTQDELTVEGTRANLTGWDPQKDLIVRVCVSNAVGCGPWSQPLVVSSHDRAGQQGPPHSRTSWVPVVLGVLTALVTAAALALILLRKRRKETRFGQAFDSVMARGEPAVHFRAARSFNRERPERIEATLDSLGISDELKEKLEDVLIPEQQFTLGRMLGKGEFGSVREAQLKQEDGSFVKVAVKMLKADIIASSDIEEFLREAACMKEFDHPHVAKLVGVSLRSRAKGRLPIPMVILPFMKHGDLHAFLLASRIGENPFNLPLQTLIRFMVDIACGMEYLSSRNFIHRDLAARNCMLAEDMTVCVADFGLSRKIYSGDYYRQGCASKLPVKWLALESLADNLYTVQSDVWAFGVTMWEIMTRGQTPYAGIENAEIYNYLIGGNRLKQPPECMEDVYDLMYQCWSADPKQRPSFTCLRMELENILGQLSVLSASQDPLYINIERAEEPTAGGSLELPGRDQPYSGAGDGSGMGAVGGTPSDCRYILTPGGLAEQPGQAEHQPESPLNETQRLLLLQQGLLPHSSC
The experiment can be described thus: Residual activity of TYRO3 at 1 uM by microplate scintillation counting.

Experiment [7] deals with Fibroblast growth factor receptor 1 (Homo sapiens) (UniProt P11362). The experiment can be described thus: Residual activity of wild type FGF-R1 at 0.1 uM by microplate scintillation counting.
Experiment [8] concerns the target T2, Inhibitor of nuclear factor kappa-B kinase subunit epsilon (Homo sapiens) (UniProt Q14164).
T2 sequence (whole entry): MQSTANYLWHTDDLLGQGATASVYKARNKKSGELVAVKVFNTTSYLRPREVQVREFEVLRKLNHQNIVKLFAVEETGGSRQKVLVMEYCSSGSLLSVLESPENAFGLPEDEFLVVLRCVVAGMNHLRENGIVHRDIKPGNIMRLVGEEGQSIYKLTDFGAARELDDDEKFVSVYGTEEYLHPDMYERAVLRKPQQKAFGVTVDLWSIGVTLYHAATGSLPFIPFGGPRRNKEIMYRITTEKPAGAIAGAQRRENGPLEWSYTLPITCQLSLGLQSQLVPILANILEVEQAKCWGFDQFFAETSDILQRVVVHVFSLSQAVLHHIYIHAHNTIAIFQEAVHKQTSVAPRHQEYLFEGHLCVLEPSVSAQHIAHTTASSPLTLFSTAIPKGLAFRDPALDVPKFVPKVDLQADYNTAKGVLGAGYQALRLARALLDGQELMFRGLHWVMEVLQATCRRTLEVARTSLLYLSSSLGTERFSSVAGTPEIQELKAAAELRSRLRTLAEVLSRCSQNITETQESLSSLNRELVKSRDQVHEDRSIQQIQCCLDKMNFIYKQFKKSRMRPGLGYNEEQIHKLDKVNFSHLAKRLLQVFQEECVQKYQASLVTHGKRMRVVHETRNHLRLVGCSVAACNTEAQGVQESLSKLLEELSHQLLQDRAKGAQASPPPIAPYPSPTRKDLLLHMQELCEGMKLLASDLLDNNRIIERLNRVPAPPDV
The experiment can be described thus: Residual activity of IKKepsilon at 1 uM by microplate scintillation counting.

Chain of Aurora kinase B (Q96GD4 whole entry): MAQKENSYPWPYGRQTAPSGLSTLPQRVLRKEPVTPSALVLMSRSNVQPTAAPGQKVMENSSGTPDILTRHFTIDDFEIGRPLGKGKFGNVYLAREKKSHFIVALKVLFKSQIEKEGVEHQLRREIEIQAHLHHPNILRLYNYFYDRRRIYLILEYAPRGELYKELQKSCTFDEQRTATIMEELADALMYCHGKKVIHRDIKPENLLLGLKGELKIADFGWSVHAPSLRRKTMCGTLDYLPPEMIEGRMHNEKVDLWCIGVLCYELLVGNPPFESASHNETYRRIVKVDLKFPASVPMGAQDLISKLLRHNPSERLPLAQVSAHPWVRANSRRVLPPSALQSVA
Chain of Dual specificity protein kinase CLK1 (Homo sapiens) (P49759 whole entry, looked up): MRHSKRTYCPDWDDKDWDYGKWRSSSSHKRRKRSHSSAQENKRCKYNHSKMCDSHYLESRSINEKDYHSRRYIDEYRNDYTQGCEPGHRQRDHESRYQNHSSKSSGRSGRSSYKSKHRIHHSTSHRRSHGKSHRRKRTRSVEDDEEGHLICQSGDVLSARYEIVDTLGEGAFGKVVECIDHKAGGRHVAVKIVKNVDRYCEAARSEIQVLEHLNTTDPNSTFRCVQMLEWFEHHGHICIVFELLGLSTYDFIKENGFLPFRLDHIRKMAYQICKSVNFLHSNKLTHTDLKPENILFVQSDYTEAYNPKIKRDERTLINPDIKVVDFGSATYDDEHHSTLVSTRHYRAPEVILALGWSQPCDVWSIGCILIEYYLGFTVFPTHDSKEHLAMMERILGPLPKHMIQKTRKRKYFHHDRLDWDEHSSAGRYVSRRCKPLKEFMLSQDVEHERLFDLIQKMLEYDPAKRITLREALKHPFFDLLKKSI
Chain of Ribosomal protein S6 kinase alpha-4 (Homo sapiens) (O75676 whole entry, looked up): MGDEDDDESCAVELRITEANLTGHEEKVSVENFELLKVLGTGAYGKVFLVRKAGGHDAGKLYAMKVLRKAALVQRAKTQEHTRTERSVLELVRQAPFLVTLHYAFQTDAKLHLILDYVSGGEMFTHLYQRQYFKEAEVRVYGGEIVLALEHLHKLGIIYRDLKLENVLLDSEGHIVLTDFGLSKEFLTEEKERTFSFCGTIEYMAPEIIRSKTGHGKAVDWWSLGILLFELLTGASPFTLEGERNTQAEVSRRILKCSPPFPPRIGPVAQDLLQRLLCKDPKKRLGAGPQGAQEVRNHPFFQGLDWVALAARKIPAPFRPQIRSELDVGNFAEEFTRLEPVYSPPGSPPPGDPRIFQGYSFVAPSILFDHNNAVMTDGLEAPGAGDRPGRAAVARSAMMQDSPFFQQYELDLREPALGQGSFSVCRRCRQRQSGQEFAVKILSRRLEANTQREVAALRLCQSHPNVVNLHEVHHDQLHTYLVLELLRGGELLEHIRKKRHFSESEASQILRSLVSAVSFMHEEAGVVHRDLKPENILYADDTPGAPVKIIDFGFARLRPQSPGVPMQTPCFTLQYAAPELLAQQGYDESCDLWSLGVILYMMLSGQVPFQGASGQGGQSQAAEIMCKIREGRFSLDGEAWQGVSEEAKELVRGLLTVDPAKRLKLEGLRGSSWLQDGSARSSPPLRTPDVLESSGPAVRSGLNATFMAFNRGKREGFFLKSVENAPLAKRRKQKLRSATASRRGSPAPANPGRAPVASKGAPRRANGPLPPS
Chain of Fibroblast growth factor receptor 1 (Homo sapiens) (P11362 22-822 limits assumed): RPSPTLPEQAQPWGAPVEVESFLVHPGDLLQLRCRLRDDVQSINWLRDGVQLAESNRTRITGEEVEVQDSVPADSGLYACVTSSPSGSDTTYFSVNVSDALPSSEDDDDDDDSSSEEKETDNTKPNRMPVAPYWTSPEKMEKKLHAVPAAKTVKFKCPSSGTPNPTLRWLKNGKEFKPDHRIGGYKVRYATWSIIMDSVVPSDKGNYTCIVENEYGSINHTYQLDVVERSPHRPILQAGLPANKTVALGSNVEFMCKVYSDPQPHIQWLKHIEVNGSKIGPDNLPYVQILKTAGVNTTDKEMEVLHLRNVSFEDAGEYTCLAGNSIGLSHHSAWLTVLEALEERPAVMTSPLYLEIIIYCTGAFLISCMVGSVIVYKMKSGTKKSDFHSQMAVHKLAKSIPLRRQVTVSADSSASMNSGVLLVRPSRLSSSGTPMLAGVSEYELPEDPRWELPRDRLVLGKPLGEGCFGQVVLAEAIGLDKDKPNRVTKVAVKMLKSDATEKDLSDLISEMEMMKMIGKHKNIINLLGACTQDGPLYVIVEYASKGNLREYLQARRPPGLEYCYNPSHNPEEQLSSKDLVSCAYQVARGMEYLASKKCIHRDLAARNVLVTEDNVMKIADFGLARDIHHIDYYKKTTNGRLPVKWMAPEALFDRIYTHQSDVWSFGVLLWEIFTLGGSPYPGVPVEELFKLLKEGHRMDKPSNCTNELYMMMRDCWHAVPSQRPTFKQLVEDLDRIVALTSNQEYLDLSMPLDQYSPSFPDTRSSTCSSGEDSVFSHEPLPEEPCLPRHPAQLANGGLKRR
Chain of Tyrosine-protein kinase ABL1 (Homo sapiens) (P00519 whole entry): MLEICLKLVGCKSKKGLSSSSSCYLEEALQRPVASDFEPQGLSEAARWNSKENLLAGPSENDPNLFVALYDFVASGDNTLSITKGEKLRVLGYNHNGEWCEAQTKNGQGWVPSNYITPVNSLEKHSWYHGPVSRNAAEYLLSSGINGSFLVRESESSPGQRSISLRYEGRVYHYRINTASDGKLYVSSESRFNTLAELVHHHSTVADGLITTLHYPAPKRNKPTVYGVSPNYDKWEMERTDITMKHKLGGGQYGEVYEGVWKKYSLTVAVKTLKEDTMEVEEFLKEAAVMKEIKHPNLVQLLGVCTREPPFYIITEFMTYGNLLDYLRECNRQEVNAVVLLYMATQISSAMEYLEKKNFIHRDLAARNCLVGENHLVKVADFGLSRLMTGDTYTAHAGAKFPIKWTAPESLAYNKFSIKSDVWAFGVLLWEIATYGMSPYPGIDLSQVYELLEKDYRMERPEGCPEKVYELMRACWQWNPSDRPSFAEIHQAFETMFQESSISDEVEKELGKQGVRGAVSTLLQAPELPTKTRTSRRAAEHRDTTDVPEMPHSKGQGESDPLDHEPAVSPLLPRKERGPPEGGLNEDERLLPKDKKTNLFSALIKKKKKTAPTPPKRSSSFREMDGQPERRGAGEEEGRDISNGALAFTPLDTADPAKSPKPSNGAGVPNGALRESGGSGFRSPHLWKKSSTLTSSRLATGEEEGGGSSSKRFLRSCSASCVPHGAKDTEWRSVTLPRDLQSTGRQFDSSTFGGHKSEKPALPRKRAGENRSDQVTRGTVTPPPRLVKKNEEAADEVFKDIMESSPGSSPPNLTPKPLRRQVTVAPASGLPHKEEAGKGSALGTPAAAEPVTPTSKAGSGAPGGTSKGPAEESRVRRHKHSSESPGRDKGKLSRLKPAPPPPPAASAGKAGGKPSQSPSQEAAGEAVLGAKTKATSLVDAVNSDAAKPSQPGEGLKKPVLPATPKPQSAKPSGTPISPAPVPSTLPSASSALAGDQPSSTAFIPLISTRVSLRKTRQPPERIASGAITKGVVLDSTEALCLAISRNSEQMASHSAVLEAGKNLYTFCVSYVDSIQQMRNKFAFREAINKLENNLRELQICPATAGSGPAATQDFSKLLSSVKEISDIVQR

Take `COc1cc2c(Oc3ccc(-c4nc5ccccc5s4)cc3)ncnc2cc1OCCCN1CCCC1`: the residual activity in [1] came out at 97%; in [2], 82%; in experiment [3], 96%; in experiment [4] it was 88%; in [5], 41%; in [6] it was 103%. In addition, the results for the residual activity in experiment [7] and in experiment [8] were 101% and 98%, respectively. This compound displayed an IC50 on Aurora kinase B of 162 nM.

Consider `COc1cc2c(Oc3ccc(-c4nc5ccccc5s4)cc3F)ncnc2cc1OCCCN1CCN(C)CC1`, for which the residual activity in experiment [1] was found to be 61%; in experiment [2], 75%; in [3] it was 97%; in [4], 93%; in experiment [5], 26%; in experiment [6], 103%. In addition, the residual activity in experiment [7] amounted to 95%; in [8], 81%. Half-maximal inhibition against Aurora kinase B (IC50) required 130 nM.

`COc1cc2c(Oc3ccc(-c4nc5ccccc5s4)cc3)ncnc2cc1OCCCN1CCN(C)CC1`: the residual activity in [1] worked out at 83%; in experiment [2], 88%; in [3], 96%; in experiment [4], 91%; in [5], 28%; in [6], 100%. Moreover, the residual activity in experiment [7] was 103%; in experiment [8], 90%. The compound further came in with an IC50 on Aurora kinase B of 63 nM.
